Results as given in article PMC4241170 (ACS Chemical Biology, 2014).

How the values were obtained:
HSP70 (aa 386-616) = HSP70 (aa 386-616) (Homo sapiens, UniProt P0DMV8); test: ITC, C-terminal domain of HSP70; format: binding; settings: Figure 2J
In short: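 Recombinant HSP70 C-terminal fragment (aa 386–616) titrated against test compound by isothermal titration calorimetry. Kd reported as average and standard deviation of three independent experiments.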

DnaK (aa 389-607) = DnaK (aa 389-607) (Escherichia coli, UniProt P0A6Y8); test: ITC, DnaK SBD; format: binding, E. coli; settings: data not shown
mammalian tumor cells = test: Viability of mammalian tumor cells; format: cell-based; settings: TPP moiety alone, Figure 1C
In short: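 Human A875 melanoma cells and nontransformed human IMR90 fibroblasts treated for 24 h alongside a DMSO vehicle control. Results are representative of four independent experiments.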

E. coli DH5α = test: Growth of E. coli at elevated temperature; format: cell-based; settings: 6 h at 43 °C, 30 μM in Figure 1E
In short: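 E. coli DH5α grown with varying concentrations of test compound for 6 h at 43 °C, with a DMSO vehicle control; one comparison used 30 μM. Growth measured in four independent experiments, with s.d. error bars.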

HSP70 = test: ITC, HSP70 presaturated with PET-16, interaction with PES; format: binding, human; settings: data not shown
[1] = tested on: nucleotide-free HSP70 protein; test: ITC, nucleotide-free HSP70; format: binding, human; settings: compared with ADP-bound form; 42 °C
GRP75 = settings: ref [5],[19]; cited from earlier work
GRP78 (BiP) = settings: ref [5],[19]; cited from earlier work

HSP70 (aa 386-616), sequence (P0DMV8 386-616): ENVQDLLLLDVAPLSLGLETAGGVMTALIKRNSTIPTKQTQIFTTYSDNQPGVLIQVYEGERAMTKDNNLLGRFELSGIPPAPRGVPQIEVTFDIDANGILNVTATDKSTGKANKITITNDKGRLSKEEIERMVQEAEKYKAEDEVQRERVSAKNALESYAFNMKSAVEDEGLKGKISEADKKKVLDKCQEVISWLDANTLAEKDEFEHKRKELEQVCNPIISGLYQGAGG
DnaK (aa 389-607), sequence (P0A6Y8 389-607): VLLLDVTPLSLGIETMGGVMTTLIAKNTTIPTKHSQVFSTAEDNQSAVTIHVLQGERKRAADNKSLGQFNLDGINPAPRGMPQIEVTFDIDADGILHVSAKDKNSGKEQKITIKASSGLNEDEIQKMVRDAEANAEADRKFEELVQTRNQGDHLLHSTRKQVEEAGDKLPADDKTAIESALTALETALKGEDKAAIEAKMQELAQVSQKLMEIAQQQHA

Row | binding to HSP70 SBD (ITC) (HSP70 (aa 386-616)) | binding to DnaK SBD (ITC) (DnaK (aa 389-607)) | Molecule | effect on viability of mammalian tumor cells (mammalian tumor cells) | effect on growth of E. coli (E. coli DH5α) | interaction of HSP70 with PES after presaturation with PET-16 (HSP70) | interaction with nucleotide-free HSP70 (ITC) [1] | interaction with GRP75 (GRP75) | interaction with GRP78 (BiP) (GRP78 (BiP))
1 | does not bind | does not bind | triphenylphosphine (TPP) bromide | little discernible effect | did not detect an effect |  |  |  | 
2 |  |  | NS(=O)(=O)C#Cc1ccccc1 [PES, 2-phenylethynesulfonamide] |  |  | impairs the interaction | comparable affinity | do not interact | do not interact
